From ChEMBL document CHEMBL1143323, “Oxidosqualene cyclase from Saccharomyces cerevisiae, Trypanosoma cruzi, Pneumocystis carinii and Arabidopsis thaliana expressed in yeast: a model for the development of novel antiparasitic agents” (Bioorg Med Chem Lett, 2009)

Legend:
[1] = biological target: T1, Lanosterol synthase (Homo sapiens, UniProt P48449); assay: Inhibition of human OSC expressed in Saccharomyces cerevisiae SMY8
T1 sequence (P48449 whole entry): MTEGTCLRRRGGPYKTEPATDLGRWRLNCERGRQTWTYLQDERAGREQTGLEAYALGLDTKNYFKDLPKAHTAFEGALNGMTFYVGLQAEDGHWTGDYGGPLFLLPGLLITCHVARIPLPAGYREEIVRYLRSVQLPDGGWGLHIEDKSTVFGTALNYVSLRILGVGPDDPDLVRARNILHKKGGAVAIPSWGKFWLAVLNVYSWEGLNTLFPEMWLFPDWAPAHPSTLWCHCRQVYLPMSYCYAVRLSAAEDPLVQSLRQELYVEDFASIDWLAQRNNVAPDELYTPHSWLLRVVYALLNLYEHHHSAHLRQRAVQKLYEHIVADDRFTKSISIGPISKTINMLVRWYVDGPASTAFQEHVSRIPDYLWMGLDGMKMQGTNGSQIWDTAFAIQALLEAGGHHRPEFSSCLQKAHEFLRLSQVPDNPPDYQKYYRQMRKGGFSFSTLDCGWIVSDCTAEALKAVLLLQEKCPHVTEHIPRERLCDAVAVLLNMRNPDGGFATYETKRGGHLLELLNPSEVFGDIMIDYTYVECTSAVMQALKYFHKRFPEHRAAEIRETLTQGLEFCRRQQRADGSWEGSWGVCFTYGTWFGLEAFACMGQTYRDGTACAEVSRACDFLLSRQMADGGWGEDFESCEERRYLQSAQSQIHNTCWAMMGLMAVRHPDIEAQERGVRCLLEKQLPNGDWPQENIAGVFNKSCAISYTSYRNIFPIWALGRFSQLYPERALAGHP

[2] = biological target: Cycloartenol synthase (Arabidopsis thaliana, UniProt P38605); assay: Inhibition of Arabidopsis thaliana cycloartenol synthase expressed in Saccharomyces cerevisiae SMY8
Sequence of Cycloartenol synthase (P38605 whole entry): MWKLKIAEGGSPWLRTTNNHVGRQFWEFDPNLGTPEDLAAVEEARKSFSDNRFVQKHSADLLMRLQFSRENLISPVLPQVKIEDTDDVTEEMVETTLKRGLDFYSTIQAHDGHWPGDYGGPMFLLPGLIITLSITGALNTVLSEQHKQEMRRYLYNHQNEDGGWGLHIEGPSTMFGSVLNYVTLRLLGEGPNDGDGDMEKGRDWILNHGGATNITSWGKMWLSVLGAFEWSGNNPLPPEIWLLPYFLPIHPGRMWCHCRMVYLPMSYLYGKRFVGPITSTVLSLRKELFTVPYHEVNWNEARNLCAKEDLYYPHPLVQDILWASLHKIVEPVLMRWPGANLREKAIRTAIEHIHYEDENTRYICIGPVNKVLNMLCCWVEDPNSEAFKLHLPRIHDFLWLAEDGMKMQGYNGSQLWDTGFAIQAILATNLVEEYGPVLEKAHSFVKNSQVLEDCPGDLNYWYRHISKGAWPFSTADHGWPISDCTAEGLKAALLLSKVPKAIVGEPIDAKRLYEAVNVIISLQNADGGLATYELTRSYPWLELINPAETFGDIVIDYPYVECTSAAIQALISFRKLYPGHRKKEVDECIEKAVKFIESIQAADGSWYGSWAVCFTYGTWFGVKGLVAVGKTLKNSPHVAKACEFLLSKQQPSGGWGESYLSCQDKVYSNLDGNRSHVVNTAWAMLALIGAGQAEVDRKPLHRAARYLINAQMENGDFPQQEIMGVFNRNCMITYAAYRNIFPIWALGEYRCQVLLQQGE
Summary of the method: (§1)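 Cell-free homogenates of recombinant OSC-defective S. cerevisiae SMY8 strains, each expressing one OSC: lanosterol cyclase from S. cerevisiae, T. cruzi or P. carinii, or cycloartenol cyclase from A. thaliana. Cyclase activity was measured in homogenates with inhibitor present and IC50 derived. Values are means of two separate experiments, each with duplicate incubations; maximum deviation from the mean under 10%.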

[3] = biological target: T2, Lanosterol synthase ERG7 (Saccharomyces cerevisiae S288c, UniProt P38604); assay: Inhibition of yeast OSC expressed in Saccharomyces cerevisiae SMY8; summary of the method: as §1
T2 sequence (P38604 whole entry): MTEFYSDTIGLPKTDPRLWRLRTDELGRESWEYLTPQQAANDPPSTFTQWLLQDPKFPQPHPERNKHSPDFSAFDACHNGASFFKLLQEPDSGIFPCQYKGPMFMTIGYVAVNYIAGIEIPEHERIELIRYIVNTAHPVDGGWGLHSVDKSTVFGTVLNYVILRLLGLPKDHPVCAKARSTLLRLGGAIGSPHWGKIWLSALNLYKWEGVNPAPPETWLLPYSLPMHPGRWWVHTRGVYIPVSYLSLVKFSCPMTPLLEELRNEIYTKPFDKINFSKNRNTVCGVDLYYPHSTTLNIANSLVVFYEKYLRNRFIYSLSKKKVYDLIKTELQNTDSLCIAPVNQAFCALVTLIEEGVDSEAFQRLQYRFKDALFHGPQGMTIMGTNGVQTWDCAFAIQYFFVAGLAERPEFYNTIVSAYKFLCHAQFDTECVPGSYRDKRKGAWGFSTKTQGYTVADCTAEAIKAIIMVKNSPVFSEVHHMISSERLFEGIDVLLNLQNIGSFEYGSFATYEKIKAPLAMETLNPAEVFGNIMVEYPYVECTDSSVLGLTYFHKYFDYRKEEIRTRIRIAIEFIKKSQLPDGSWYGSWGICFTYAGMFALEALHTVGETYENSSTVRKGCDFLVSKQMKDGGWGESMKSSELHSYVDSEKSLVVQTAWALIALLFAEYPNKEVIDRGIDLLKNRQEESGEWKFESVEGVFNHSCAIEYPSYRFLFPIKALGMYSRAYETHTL

[4] = Inhibition of Trypanosoma cruzi OSC expressed in Saccharomyces cerevisiae SMY8; summary of the method: as §1
[5] = Inhibition of Pneumocystis carinii OSC expressed in Saccharomyces cerevisiae SMY8; summary of the method: as §1
[6] = Selectivity ratio of IC50 for human OSC to IC50 for Pneumocystis carinii OSC

IC50 [1] [nM]	IC50 [2] [nM]	IC50 [3] [nM]	IC50 [5] [nM]	Ratio IC50 [6]	Structure (SMILES)	IC50 [4] [nM]
440	320	500	1300		CCN(CC)C1(CCCC[C@H]2CC[C@H](N(C)S(=O)(=O)c3ccc(C(F)(F)F)cc3)CC2)CC1	400
120	480	600	70		Brc1ccc(-c2nsc3cc(OCCCCN4CCOCC4)ccc23)cc1	1100
20300	10000	280	550	40	C=CCN(C)CCCCCCOc1ccc(-c2nsc3cc(Br)ccc23)cc1	> 5000
450	3000	270			CCN(CCO)CCCCC[C@H]1CC[C@H](N(C)S(=O)(=O)c2ccc(C(F)(F)F)cc2)CC1	1600
250	250	320	50	5	C=CCN(C)Cc1ccc(-c2ccc(C(=O)c3ccc(Br)cc3)cc2)cc1	600
260	70	700	200		C=CCN(C)CCCCOc1ccc2c(-c3ccc(Br)cc3)nsc2c1	250
230	1700	5000	2250		CCN(CCO)CCCC#Cc1ccc2c(-c3ccc(Br)cc3)nsc2c1	> 10000
720	1500	1500	400		CN([C@H]1CC[C@H](CCCCCN(CCO)CCO)CC1)S(=O)(=O)c1ccc(C(F)(F)F)cc1	2700
11500	1250	2200	1000		CCN(CCO)C(C)(C)C#Cc1ccc2c(-c3ccc(Br)cc3)nsc2c1	4200
	1750	210	340		C=CCN(C)CCCCCCOc1ccc(C(=O)c2ccc(Br)cc2)c(F)c1	900
4930	4100	7000	1000		CCN(CC)C(C)(C)CCCC[C@H]1CC[C@H](N(C)S(=O)(=O)c2ccc(C(F)(F)F)cc2)CC1	> 100000
100	440	300	120		C=CCN(C)CCCCC[C@H]1CC[C@H](N(C)S(=O)(=O)c2ccc(C(F)(F)F)cc2)CC1	300
270	260	180	200		CN(C/C=C/COc1ccc(C(=O)c2ccc(Br)cc2)cc1)C1CC1	1500
1150	2500	670	> 5000		O=C(c1ccc(Cl)cc1)N1CCC(=Cc2ccc(C3=NCCO3)cc2)CC1	> 5000
100	650	400	50		Brc1ccc(-c2nsc3cc(CCCCCN4CCOCC4)ccc23)cc1	1100
2300	2600	290	> 5000		C=CCN(C)CCCCCCOc1ccc2c(-c3ccc(Br)cc3)nn(C)c2c1	3000
> 10000	2000	> 100000	> 100000		CCN(CC)C(=O)CCCC[C@H]1CC[C@H](N(C)S(=O)(=O)c2ccc(C(F)(F)F)cc2)CC1	> 100000
90000	3000	210	1200		C=CCN(C)C/C=C/COc1ccc2c(-c3ccc(Br)cc3)coc2c1	
520	2300	700	50	10	CCN(CCO)CCCCOc1ccc2c(-c3ccc(Br)cc3)nsc2c1	6500
160	950	70	230		C=CCN(C)CCCCCCOc1ccc2c(-c3ccc(Br)cc3)nsc2c1	340
4600	550	300	800		CCN(CC#Cc1ccc2c(-c3ccc(Br)cc3)nsc2c1)CCO	2300
> 1000	800	100000			CC(=O)N(CCO)CCCCOc1ccc2c(-c3ccc(Br)cc3)nsc2c1	5500
2440	1000	3600	600		CCN(CC)CCCCC[C@H]1CC[C@H](N(C)S(=O)(=O)c2ccc(C(F)(F)F)cc2)CC1	2400

Structure (SMILES)	IC50 [1] [nM]	IC50 [2] [nM]	IC50 [3] [nM]	IC50 [5] [nM]	Ratio IC50 [6]	IC50 [4] [nM]
CCN(CCO)CCCCC[C@H]1CC[C@H](N(C)C(=O)Oc2ccc(Cl)cc2)CC1	4120	700	100	2500		2000
C=CCN(C)CCCCC[C@H]1CC[C@H](N(C)C(=O)Oc2ccc(C(F)(F)F)cc2)CC1	140	1000	50	340		70
